Test results taken from ChEMBL document CHEMBL3352313 (J Med Chem, 2014).
pEC50: −log10 of the molar value.

What was measured:
[1] = biological target: T1, Muscarinic acetylcholine receptor M5 (Homo sapiens) (UniProt P08912); assay: Positive allosteric modulator activity at human muscarinic acetylcholine receptor subtype 5 expressed in CHO cells by calcium mobilization assay relative to acetylcholine; assay type: functional, cell-based
T1 sequence (whole entry): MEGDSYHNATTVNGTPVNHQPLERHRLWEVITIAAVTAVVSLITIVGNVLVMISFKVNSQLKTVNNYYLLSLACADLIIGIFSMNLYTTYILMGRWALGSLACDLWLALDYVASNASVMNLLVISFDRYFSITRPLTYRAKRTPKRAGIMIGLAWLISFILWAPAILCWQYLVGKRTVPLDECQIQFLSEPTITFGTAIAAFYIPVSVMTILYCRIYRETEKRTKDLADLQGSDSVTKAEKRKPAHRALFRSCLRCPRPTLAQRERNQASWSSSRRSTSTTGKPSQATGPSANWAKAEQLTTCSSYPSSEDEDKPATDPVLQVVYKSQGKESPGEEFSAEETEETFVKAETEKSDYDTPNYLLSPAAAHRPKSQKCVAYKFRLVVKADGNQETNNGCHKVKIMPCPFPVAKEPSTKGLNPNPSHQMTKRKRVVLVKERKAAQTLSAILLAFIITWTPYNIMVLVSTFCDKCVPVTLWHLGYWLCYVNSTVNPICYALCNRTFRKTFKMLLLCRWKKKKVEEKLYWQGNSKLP

[2] = biological target: T1, Muscarinic acetylcholine receptor M5 (Homo sapiens); assay: Positive allosteric modulator activity at human muscarinic acetylcholine receptor subtype 5 expressed in CHO cells assessed as fold shift in acetylcholine-induced response at 10 uM by calcium mobilization assay; assay type: functional, cell-based
Summary of the method: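 In hM5 CHO cells by calcium mobilization, PAM at a fixed 10 μM or vehicle is added before an ACh concentration-response curve. Fold shift is the ratio of ACh potency without PAM to potency with PAM.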

[3] = biological target: T2, Muscarinic acetylcholine receptor M3 (Homo sapiens, UniProt P20309); assay: Activity at human muscarinic acetylcholine receptor subtype 3 expressed in CHO cells by calcium mobilization assay; assay type: functional, cell-based
Summary of the method: (§1)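 Muscarinic subtype selectivity by fluorescence calcium mobilization in highly expressing CHO lines with similar receptor levels; Gi/o-coupled M2 and M4 cells co-transfected with chimeric Gqi5 to couple to Ca2+ mobilization. Read-outs are PAM EC50 and ACh max response. Mean ± SEM of at least three independent determinations.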
Target sequence in this assay (P20309 whole entry): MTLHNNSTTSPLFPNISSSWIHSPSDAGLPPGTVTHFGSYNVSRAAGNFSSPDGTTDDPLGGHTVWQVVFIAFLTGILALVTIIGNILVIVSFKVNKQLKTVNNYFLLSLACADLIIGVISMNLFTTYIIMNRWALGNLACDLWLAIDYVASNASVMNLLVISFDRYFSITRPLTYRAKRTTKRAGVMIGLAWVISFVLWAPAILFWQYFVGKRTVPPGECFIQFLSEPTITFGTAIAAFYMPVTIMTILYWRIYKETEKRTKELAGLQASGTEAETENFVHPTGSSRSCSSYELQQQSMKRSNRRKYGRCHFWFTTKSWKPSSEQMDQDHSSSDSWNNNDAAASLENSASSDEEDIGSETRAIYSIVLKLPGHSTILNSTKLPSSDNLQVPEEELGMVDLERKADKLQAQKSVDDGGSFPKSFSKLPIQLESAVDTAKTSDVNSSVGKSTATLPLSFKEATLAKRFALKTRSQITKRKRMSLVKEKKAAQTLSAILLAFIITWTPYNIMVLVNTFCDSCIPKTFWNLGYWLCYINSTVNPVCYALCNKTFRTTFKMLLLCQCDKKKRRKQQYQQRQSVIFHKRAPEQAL

[4] = biological target: T3, Muscarinic acetylcholine receptor M5 (Rattus norvegicus, UniProt P08911); assay: Activity at rat muscarinic acetylcholine receptor subtype 5 expressed in CHO cells by calcium mobilization assay; assay type: functional, cell-based; summary of the method: as §1
T3 sequence (P08911 whole entry): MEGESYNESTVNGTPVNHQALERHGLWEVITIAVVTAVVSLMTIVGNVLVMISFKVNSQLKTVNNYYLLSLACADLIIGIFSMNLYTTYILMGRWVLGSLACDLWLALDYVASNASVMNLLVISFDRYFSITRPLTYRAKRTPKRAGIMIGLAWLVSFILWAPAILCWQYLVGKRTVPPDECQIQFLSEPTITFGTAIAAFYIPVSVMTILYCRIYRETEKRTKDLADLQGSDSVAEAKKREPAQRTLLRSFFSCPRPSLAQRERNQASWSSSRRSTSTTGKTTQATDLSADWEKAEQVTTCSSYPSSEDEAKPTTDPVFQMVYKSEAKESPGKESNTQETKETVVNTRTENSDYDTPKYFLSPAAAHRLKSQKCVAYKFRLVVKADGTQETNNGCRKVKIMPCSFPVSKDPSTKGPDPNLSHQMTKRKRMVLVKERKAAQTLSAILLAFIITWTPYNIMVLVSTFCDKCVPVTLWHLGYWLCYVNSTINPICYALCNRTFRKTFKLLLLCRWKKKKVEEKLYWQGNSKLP

[5] = biological target: T4, Muscarinic acetylcholine receptor M4 (Rattus norvegicus, UniProt P08485); assay: Activity at rat muscarinic acetylcholine receptor subtype 4 expressed in CHO cells co-transfected with chimeric Gqi5 by calcium mobilization assay; assay type: functional, cell-based; summary of the method: as §1
T4 sequence (P08485 whole entry): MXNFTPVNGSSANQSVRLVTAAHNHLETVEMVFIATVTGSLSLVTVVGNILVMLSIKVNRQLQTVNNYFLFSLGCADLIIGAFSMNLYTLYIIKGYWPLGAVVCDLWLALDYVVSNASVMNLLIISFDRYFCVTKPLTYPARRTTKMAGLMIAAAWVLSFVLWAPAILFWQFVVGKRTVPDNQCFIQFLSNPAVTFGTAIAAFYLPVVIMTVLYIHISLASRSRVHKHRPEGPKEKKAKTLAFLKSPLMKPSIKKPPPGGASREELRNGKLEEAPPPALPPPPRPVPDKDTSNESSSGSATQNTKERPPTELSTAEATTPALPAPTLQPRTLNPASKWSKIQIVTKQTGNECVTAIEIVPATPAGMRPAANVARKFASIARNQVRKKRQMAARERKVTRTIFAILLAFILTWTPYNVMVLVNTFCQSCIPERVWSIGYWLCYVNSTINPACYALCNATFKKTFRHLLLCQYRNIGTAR

[6] = biological target: Muscarinic acetylcholine receptor M3 (Rattus norvegicus, UniProt P08483); assay: Activity at rat muscarinic acetylcholine receptor subtype 3 expressed in CHO cells by calcium mobilization assay; assay type: functional, cell-based; summary of the method: as §1
Sequence of Muscarinic acetylcholine receptor M3 (Rattus norvegicus, UniProt P08483) (P08483 whole entry): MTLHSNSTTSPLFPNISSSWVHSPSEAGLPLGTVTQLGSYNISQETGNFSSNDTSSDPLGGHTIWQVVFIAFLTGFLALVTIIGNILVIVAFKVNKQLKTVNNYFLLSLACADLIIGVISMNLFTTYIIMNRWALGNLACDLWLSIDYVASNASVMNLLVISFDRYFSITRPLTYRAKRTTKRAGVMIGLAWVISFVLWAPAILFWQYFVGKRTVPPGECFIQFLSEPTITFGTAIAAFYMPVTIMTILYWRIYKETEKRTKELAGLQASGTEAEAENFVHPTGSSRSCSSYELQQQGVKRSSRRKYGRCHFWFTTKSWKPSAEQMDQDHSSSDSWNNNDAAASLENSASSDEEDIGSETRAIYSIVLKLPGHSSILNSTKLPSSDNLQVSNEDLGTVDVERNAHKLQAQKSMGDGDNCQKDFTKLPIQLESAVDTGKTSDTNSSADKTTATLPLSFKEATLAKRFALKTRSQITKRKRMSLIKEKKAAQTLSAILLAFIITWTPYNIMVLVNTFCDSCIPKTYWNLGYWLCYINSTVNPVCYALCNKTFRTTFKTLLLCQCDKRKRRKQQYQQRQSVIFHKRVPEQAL

[7] = biological target: T2, Muscarinic acetylcholine receptor M3; assay: Activity at human muscarinic acetylcholine receptor subtype 3 expressed in CHO cells by calcium mobilization assay acetylcholine; assay type: functional, cell-based; summary of the method: as §1
Target sequence in this assay (P20309 whole entry, looked up): as the sequence (P20309 whole entry) above

[8] = biological target: Sigma non-opioid intracellular receptor 1 (Homo sapiens) (UniProt Q99720); assay: Displacement of radioligand from human sigma-1 receptor at 10 uM
Sequence of Sigma non-opioid intracellular receptor 1 (Homo sapiens) (Q99720 whole entry): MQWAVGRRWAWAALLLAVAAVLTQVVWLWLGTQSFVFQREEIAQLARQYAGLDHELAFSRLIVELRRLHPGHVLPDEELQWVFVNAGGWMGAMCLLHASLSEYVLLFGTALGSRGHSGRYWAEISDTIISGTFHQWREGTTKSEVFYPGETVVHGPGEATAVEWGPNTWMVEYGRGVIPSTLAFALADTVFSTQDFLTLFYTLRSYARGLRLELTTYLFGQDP
Summary of the method: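 Pan Labs lead profiling radioligand binding battery of 68 GPCRs, ion channels and transporters, with test compound present at 10 μM.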

Plasma = assay: Fraction unbound in human plasma at 5 uM incubated for 4 hrs at 37 degC by equilibrium dialysis based LC/MS/MS analysis; assay type: ADME, cell-free
Summary of the method: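 Fraction unbound measured in rat and human plasma and in rat brain homogenate.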

[9] = Volume of distribution at steady state in Sprague-Dawley rat 1 mg/kg, iv administered as single dose by LC/MS/MS utilizing electrospray ionization method; assay type: ADME, organism-based; parameters: dose 1 mg/kg, route intravenous; conditions: in vivo, read-out: Vdss
Rattus norvegicus [10] = assay: Brain to plasma partition coefficient, Kp of the compound in Sprague-Dawley rat 1 mg/kg, iv administered as single dose after 15 mins by LC/MS/MS utilizing electrospray ionization method; assay type: ADME, organism-based; parameters: dose 1 mg/kg, route intravenous; conditions: 0.25 h
Summary of the method: (§2)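 Male Sprague–Dawley rats (n = 3) dosed 1 mg/kg intravenously. Brain and plasma levels at 15 min after administration give Kp. Kp,uu is the unbound brain-plasma partition coefficient.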

Rattus norvegicus [11] = assay: Unbound brain-to-plasma concentration ratio in Sprague-Dawley rat 1 mg/kg, iv administered as single dose after 15 mins by LC/MS/MS utilizing electrospray ionization method; assay type: ADME, organism-based; parameters: dose 1 mg/kg, route intravenous; conditions: 0.25 h; summary of the method: as §2
[12] = Apparent permeability in human Caco2 cells; assay type: ADME, cell-based; conditions: caco-2

CCN(Cc1ccccc1C(F)(F)F)C(=O)C1CCN(S(=O)(=O)c2ccc3[nH]ncc3c2)CC1
%max [1]: 96% | fold change (FC) [2]: 9 | pEC50 [3]: 5.68 | pEC50 [4]: 6.21 | pEC50 [5]: < 4.52 | pEC50 [6]: 5.51 | %max [7]: 67% | inhibition [8]: 53% | Fu (Plasma): 0.015 | Vd [9]: 1.6 L/kg | Kp (Rattus norvegicus [10]): 0.36 | K(p,uu,brain) (Rattus norvegicus [11]): 0.28 | Papp [12]: 2.5 ×10⁻⁵ cm/s
